# Source: PMC3760280 (Structure (London, England : 1993), 2013)
# Like-named read-outs stand apart in the source and are kept apart here. Square brackets hold non-standard residues; d marks the D form. Peptide text beside a SMILES is read from it. * marks the point of attachment. FITC = O=C1OC2(c3ccc(O)cc3Oc3cc(O)ccc32)c2ccc(NC(=S)*)cc21; pT = C[C@@H](OP(=O)(O)O)[C@H](N)C(=O)O; pS = N[C@@H](COP(=O)(O)O)C(=O)O
# B1: GST-TopBP1 BRCT5 (641-746), Q92547 641-746 (domain or fragment)
# chain: TGMTPLEDCVISFSQCAGAEKESLTFLANLLGASVQEYFVRKSNAKKGMFASTHLILKERGGSKYEAAKKWNLPAVTIAWLLETARTGKRADESHFLIENSTKEER
# modifications: not checked
# B2: GST-TopBP1 BRCT4/5 (549-746) (domain or fragment)
# chain: EEGLFSQKSFLVLGFSNENESNIANIIKENAGKIMSLLSRTVADYAVVPLLGCEVEATVGEVVTNTWLVTCIDYQTLFDPKSNPLFTPVPVMTGMTPLEDCVISFSQCAGAEKESLTFLANLLGASVQEYFVRKSNAKKGMFASTHLILKERGGSKYEAAKKWNLPAVTIAWLLETARTGKRADESHFLIENSTKEER
# What was measured:
# GST-TopBP1 BRCT5 = GST-TopBP1 BRCT5 (Homo sapiens, UniProt Q92547); test: Fluorescence polarization; format: binding
# In short: (§1)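 Human TopBP1 GST fusions of BRCT4/5 (549–746) or BRCT5 (641–746), wild type or point mutants, were expressed in E. coli BL21-Gold and glutathione-affinity purified. Plates sat 15 min at room temperature, then FP was read at ex 485/em 538 nm. Kd was curve-fitted and averaged over ≥3 independent titrations.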
# GST-BRCT5 K704A (TopBP1) = GST-BRCT5 K704A (TopBP1) (Homo sapiens, UniProt Q92547, K704A); test: Fluorescence polarization; format: binding
# In short: as §1
# GST-TopBP1 BRCT4/5 = GST-TopBP1 BRCT4/5 (Homo sapiens, UniProt Q92547); test: Fluorescence polarization; format: binding
# In short: as §1
# [1] = target: GST-BRCT5 R681E/K682E (TopBP1) (Homo sapiens, UniProt Q92547, K682E/R681E); test: Fluorescence polarization; format: binding
# In short: as §1
# [2] = target: T1, FITC-labeled pSer MDC1 consensus SDT peptide FITC-GFIDpSDTDVEEE-NH2; test: fluorescence polarisation
# T1 chain: GFIDSDTDVEEE
# [3] = target: T2, FITC-labeled MDC1 consensus SDT di-phospho-peptide FITC-GFIDpSDpTDVEEE-NH2; test: fluorescence polarisation
# T2 chain: GFIDSDTDVEEE
# [4] = target: T3, FITC-labeled pThr MDC1 consensus SDT peptide FITC-GFIDSDpTDVEEE-NH2; test: fluorescence polarisation
# T3 chain: GFIDSDTDVEEE
# [5] = target: T4, FITC-labeled MDC1 SDT di-phospho-peptide with +2 Val to Asp, FITC-GFIDpSDpTDDEEE-NH2; test: fluorescence polarisation
# T4 chain: GFIDSDTDDEEE
# [6] = target: T5, FITC-labeled non-phosphorylated MDC1 consensus SDT peptide FITC-…-NH2; test: fluorescence polarisation
# T5 chain: GFIDSDTDVEEE
# [7] = target: T6, FITC-labeled MDC1 consensus SDT di-phospho-peptide FITC-GFIDpSDpTDVEEE-NH2; test: fluorescence polarisation
# T6 peptide: {FITC}-GFID[pS]D[pT]DVEEE-NH2
# Sequence of GST-BRCT5 K704A (TopBP1) (Q92547 641-746 K704A): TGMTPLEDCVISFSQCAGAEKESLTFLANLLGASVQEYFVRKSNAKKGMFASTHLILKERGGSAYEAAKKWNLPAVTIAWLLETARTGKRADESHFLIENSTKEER
# Sequence of GST-BRCT5 R681E/K682E (TopBP1) (Q92547 641-746 R681E/K682E): as the sequence (Q92547 641-746 K704A) above, with R41E, K42E, A64K counted along it
molecule,measurement,setting,value
CC[C@H](C)[C@H](NC(=O)[C@H](Cc1ccccc1)NC(=O)CNC(=S)Nc1ccc2c(c1)C(=O)OC21c2ccc(O)cc2Oc2cc(O)ccc21)C(=O)N[C@@H](CC(=O)O)C(=O)N[C@@H](COP(=O)(O)O)C(=O)N[C@@H](CC(=O)O)C(=O)N[C@H](C(=O)N[C@@H](CC(=O)O)C(=O)N[C@@H](CC(=O)O)C(=O)N[C@@H](CCC(=O)O)C(=O)N[C@@H](CCC(=O)O)C(=O)N[C@@H](CCC(=O)O)C(N)=O)[C@@H](C)OP(=O)(O)O [FITC-GFIDpSDpTDDEEE-NH2] ({FITC}-GFID[pS]D[pT]DDEEE-NH2),Kd,GST-TopBP1 BRCT5,24 ± 3 µM
CC[C@H](C)[C@H](NC(=O)[C@H](Cc1ccccc1)NC(=O)CNC(=S)Nc1ccc2c(c1)C(=O)OC21c2ccc(O)cc2Oc2cc(O)ccc21)C(=O)N[C@@H](CC(=O)O)C(=O)N[C@@H](COP(=O)(O)O)C(=O)N[C@@H](CC(=O)O)C(=O)N[C@H](C(=O)N[C@@H](CC(=O)O)C(=O)N[C@H](C(=O)N[C@@H](CCC(=O)O)C(=O)N[C@@H](CCC(=O)O)C(=O)N[C@@H](CCC(=O)O)C(N)=O)C(C)C)[C@@H](C)O [FITC-GFIDpSDTDVEEE-NH2] ({FITC}-GFID[pS]DTDVEEE-NH2),Kd,GST-TopBP1 BRCT5,105 ± 9 µM
CC[C@H](C)[C@H](NC(=O)[C@H](Cc1ccccc1)NC(=O)CNC(=S)Nc1ccc2c(c1)C(=O)OC21c2ccc(O)cc2Oc2cc(O)ccc21)C(=O)N[C@@H](CC(=O)O)C(=O)N[C@@H](COP(=O)(O)O)C(=O)N[C@@H](CC(=O)O)C(=O)N[C@H](C(=O)N[C@@H](CC(=O)O)C(=O)N[C@H](C(=O)N[C@@H](CCC(=O)O)C(=O)N[C@@H](CCC(=O)O)C(=O)N[C@@H](CCC(=O)O)C(N)=O)C(C)C)[C@@H](C)OP(=O)(O)O [FITC-GFIDpSDpTDVEEE-NH2] ({FITC}-GFID[pS]D[pT]DVEEE-NH2),Kd,GST-BRCT5 K704A (TopBP1),210 ± 50 µM
same,Kd,GST-TopBP1 BRCT4/5,27 ± 4 µM
same,Kd,[1],280 ± 60 µM
same,Kd,GST-TopBP1 BRCT5,28 ± 4 µM
CC[C@H](C)[C@H](NC(=O)[C@H](Cc1ccccc1)NC(=O)CNC(=S)Nc1ccc2c(c1)C(=O)OC21c2ccc(O)cc2Oc2cc(O)ccc21)C(=O)N[C@@H](CC(=O)O)C(=O)N[C@@H](CO)C(=O)N[C@@H](CC(=O)O)C(=O)N[C@H](C(=O)N[C@@H](CC(=O)O)C(=O)N[C@H](C(=O)N[C@@H](CCC(=O)O)C(=O)N[C@@H](CCC(=O)O)C(=O)N[C@@H](CCC(=O)O)C(N)=O)C(C)C)[C@@H](C)O [FITC-GFIDSDTDVEEE-NH2] ({FITC}-GFIDSDTDVEEE-NH2),Kd,GST-TopBP1 BRCT5,310 ± 70 µM
CC[C@H](C)[C@H](NC(=O)[C@H](Cc1ccccc1)NC(=O)CNC(=S)Nc1ccc2c(c1)C(=O)OC21c2ccc(O)cc2Oc2cc(O)ccc21)C(=O)N[C@@H](CC(=O)O)C(=O)N[C@@H](CO)C(=O)N[C@@H](CC(=O)O)C(=O)N[C@H](C(=O)N[C@@H](CC(=O)O)C(=O)N[C@H](C(=O)N[C@@H](CCC(=O)O)C(=O)N[C@@H](CCC(=O)O)C(=O)N[C@@H](CCC(=O)O)C(N)=O)C(C)C)[C@@H](C)OP(=O)(O)O [FITC-GFIDSDpTDVEEE-NH2] ({FITC}-GFIDSD[pT]DVEEE-NH2),Kd,GST-TopBP1 BRCT5,98 ± 9 µM
B1,Kd,[2],105 µM
same,Kd,[3],28 µM
same,Kd,[4],98 µM
same,Kd,[5],24 µM
same,Kd,[6],310 µM
B2,Kd,[7],27 ± 4 µM
